# pIC50: −log10 of the molar value.
# Assays:
# [1] = tested on: DLD-1; assay: Antiproliferative activity against human DLD-1 cells assessed as inhibition of cell viability measured after 72 hrs by MTT assay; format: functional, cell-based; details: DLD-1, 72 h
# Summary of the method: (§1)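 Cells kept at 37 °C, 5% CO₂ in RPMI 1640, L-15 or DMEM with 10% FBS and 1% penicillin-streptomycin. Plated at 2-4 × 10³ cells/well and dosed 24 h after plating. After 72 h exposure, MTT added for 2-4 h at 37 °C. Formazan dissolved in DMSO, absorbance read at 570 nm. IC50 is the mean of at least three independent experiments.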
# [2] = tested on: HCT-116; assay: Antiproliferative activity against human HCT-116 cells assessed as inhibition of cell viability measured after 72 hrs by MTT assay; format: functional, cell-based; details: HCT-116, 72 h; summary of the method: as §1
# [3] = tested on: HT-29; assay: Antiproliferative activity against human HT-29 cells assessed as inhibition of cell viability measured after 72 hrs by MTT assay; format: functional, cell-based; details: HT-29, 72 h; summary of the method: as §1
# [4] = organism: Homo sapiens; assay: Inhibition of dimerization of N-terminal His6-tagged human c-Myc bHLHZip domain (353 to 439 residues)/Max(151 residues) (unknown origin) expressed in Escherichia coli BL21DE3 assessed as inhibition of c-Myc/Max/DNA complex formation at 20 uM preincubated with c-Myc/Max for 1.5 hrs followed by incubation with DNA oligo for 0.5 hrs by EMSA analysis relative to control; details: time 2.0 hrs
# Summary of the method: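 Gel-shift used His-tagged Myc/Max complex (50 nM) with a biotinylated E-box duplex oligo (50 nM). Buffer was PBS pH 7.0 with 10 mM EDTA, 500 mM KCl, 30 mM MgCl2, 5% glycerol, 0.1% NP40, 1.5 mM DTT and 10% DMSO. Protein was preincubated with compound at 20 μM for 1.5 h at room temperature, then DNA was added for 0.5 h. Inhibition is relative to DMSO; three independent experiments.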
# [5] = tested on: HCT-15; assay: Antiproliferative activity against human HCT-15 cells assessed as inhibition of cell viability measured after 72 hrs by MTT assay; format: functional, cell-based; details: HCT-15, 72 h; summary of the method: as §1
# [6] = tested on: SW-620; assay: Antiproliferative activity against human SW-620 cells assessed as inhibition of cell viability measured after 72 hrs by MTT assay; format: functional, cell-based; details: SW-620, 72 h; summary of the method: as §1
# [7] = Inhibition of dimerization of N-terminal His6-tagged human c-Myc bHLHZip domain (353 to 439 residues)/Max(151 residues) (unknown origin) expressed in Escherichia coli BL21DE3 measured after 1 hr by ELISA
# Summary of the method: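 Myc bHLHZip (5.5 μg/well) was coated at 4 °C for 24 h in PBS pH 7.0 buffer (EDTA, KCl, MgCl2, glycerol, NP40, DTT), then blocked with 3% BSA for 2 h at 37 °C. Detection used rabbit anti-c-Myc, HRP anti-rabbit and TMB, read at 450 nm.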
Structure (SMILES),pIC50 [1],pIC50 [2],pIC50 [3],inhibition [4],pIC50 [5],pIC50 [6],pIC50 [7]
COc1cc(Oc2cccc(Nc3ccccc3)c2)cc(OC)c1CN(C)C,< 4.70,4.89,< 4.70,3.2%,4.81,< 4.70,< 3.82
COc1cc(Oc2cccc(Nc3ccccc3)c2)cc(OC)c1CNCc1ccc(Br)cc1,5.45,5.21,5.51,29.3%,5.27,4.95,3.89
COc1cccc(CCNCc2c(OC)cc(Oc3cccc(Nc4ccccc4)c3)cc2OC)c1,5.63,5.40,5.63,60.8%,5.89,5.41,4.11
COc1cc(Oc2cccc(Nc3ccccc3)c2)cc(OC)c1CNCc1ccc(F)cc1,5.58,5.37,5.56,21.2%,5.44,5.17,3.86
COc1cc(Oc2cccc(Nc3ccccc3)c2)cc(OC)c1CNCc1ccc(C)cc1,5.22,4.86,5.41,32.4%,5.27,4.93,3.92
COc1cc(Oc2cccc(Nc3ccccc3)c2)cc(OC)c1CN1CCN(CCO)CC1,< 4.70,< 4.70,< 4.70,–,5.19,< 4.70,< 3.82
COc1cc(Oc2cccc(Nc3ccccc3)c2)cc(OC)c1CNCc1ccccc1,5.28,5.39,5.48,26.4%,5.30,5.13,3.90
COc1cc(Oc2cccc(Nc3ccccc3)c2)cc(OC)c1CNC1CC1,< 4.70,< 4.70,4.91,1.7%,5.21,< 4.70,< 3.82
COc1cc(Oc2cccc(Nc3ccccc3)c2)cc(OC)c1CNCc1ccc2c(c1)OCO2,5.07,< 4.70,5.07,42.1%,5.05,< 4.70,3.98
COc1cc(Oc2cccc(Nc3ccccc3)c2)cc(OC)c1CN[C@H](C)c1ccccc1,5.07,< 4.70,5.29,30.5%,5.12,4.73,3.94
COc1cc(Oc2cccc(Nc3ccccc3)c2)cc(OC)c1CNC(C)C,< 4.70,< 4.70,< 4.70,–,< 4.70,< 4.70,< 3.82
COc1cc(Oc2cccc(Nc3ccccc3)c2)cc(OC)c1CNC12CC3CC(CC(C3)C1)C2,5.13,< 4.70,5.45,12.6%,5.19,< 4.70,3.83
COc1cc(Oc2cccc(Nc3ccccc3)c2)cc(OC)c1CN(CCO)CCO,< 4.70,< 4.70,< 4.70,6.1%,5.05,< 4.70,< 3.82
COc1ccccc1CCNCc1c(OC)cc(Oc2cccc(Nc3ccccc3)c2)cc1OC,5.63,5.47,5.67,67.4%,5.92,5.44,4.14
CCN1CCN(Cc2c(OC)cc(Oc3cccc(Nc4ccccc4)c3)cc2OC)CC1,< 4.70,< 4.70,< 4.70,8.9%,5.29,< 4.70,< 3.82
COc1cc(Oc2cccc(Nc3ccccc3)c2)cc(OC)c1CNCCNC(C)=O,5.22,4.74,5.40,10.2%,5.29,4.92,< 3.82
CNCc1c(OC)cc(Oc2cccc(Nc3ccccc3)c2)cc1OC,4.93,< 4.70,5.13,2.5%,5.05,4.82,< 3.82

# The next lines start with the values.
pIC50 [1],pIC50 [2],pIC50 [3],inhibition [4],pIC50 [5],pIC50 [6],pIC50 [7],Structure (SMILES)
5.47,5.27,5.55,43.7%,5.42,5.00,4.04,COc1cc(Oc2cccc(Nc3ccccc3)c2)cc(OC)c1CNCCc1ccc(Cl)cc1
5.39,5.57,5.40,42.1%,5.99,5.11,3.99,COc1ccc(CCNCc2ccc(Oc3cccc(Nc4ccccc4)c3)cc2OC)cc1
5.33,5.40,5.16,35.6%,5.66,4.84,3.94,COc1ccc(CCNCc2ccc(Oc3cccc(Nc4ccccc4)c3)cc2)cc1
5.23,5.51,5.56,42.3%,5.47,4.96,3.97,COc1ccc(CCNCc2ccc(Oc3cccc(Nc4ccccc4)c3)c(OC)c2)cc1
5.73,5.48,5.90,46.2%,5.54,5.24,4.06,COc1cc(Oc2cccc(Nc3ccccc3)c2)cc(OC)c1CNCCc1ccc(C)cc1
5.54,5.50,5.60,40.5%,5.63,5.05,4.02,COc1cc(Oc2cccc(Nc3ccccc3)c2)cc(OC)c1CNCCc1ccc(F)cc1
5.17,4.87,5.22,45.1%,5.21,4.93,4.02,COc1cc(Oc2cccc(Nc3ccccc3)c2)cc(OC)c1CNCCc1ccccc1
5.43,5.48,5.47,25.7%,5.31,5.20,3.91,COc1cc(Oc2cccc(Nc3ccccc3)c2)cc(OC)c1CNCc1ccc(Cl)cc1
5.33,5.49,5.16,70.6%,5.66,4.84,4.14,COc1ccc(CCCNCc2c(OC)cc(Oc3ccc(Nc4ccccc4)cc3)cc2OC)cc1
5.72,5.58,5.72,48.7%,5.58,5.16,4.07,COc1ccc(CNCc2c(OC)cc(Oc3cccc(Nc4ccccc4)c3)cc2OC)cc1
5.57,5.47,5.66,31.8%,5.46,5.10,3.91,COc1cc(Oc2cccc(Nc3ccccc3)c2)cc(OC)c1CNCc1ccc(O)cc1
5.95,6.01,5.99,75.1%,5.90,5.21,4.16,COc1ccc(CCNCc2c(OC)cc(Oc3cccc(Nc4ccccc4)c3)cc2OC)cc1
5.60,5.55,5.48,63.4%,6.14,5.19,3.83,COc1ccc(CCCNCc2c(OC)cc(Oc3cccc(Nc4ccccc4)c3)cc2OC)cc1
5.39,4.80,5.53,51.7%,5.21,4.90,4.08,COc1cc(Oc2cccc(Nc3ccccc3)c2)cc(OC)c1CNCCc1ccc(O)cc1
